Reference: ChEMBL document CHEMBL2202977, “Optimization and structure-activity relationships of a series of potent inhibitors of methicillin-resistant Staphylococcus aureus (MRSA) pyruvate kinase as novel antimicrobial agents” (Bioorg Med Chem, 2012)
≈ marks a conversion by molar mass, not a printed value.

Assays:
[1] = test system: Staphylococcus aureus; experiment: Antimicrobial activity against Staphylococcus aureus RN4220 after 24 hrs broth microdilution method; format: functional
Summary of the method: (§1)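 MIC taken as the minimum concentration giving >98% growth inhibition of the named S. aureus strain (RN4220, ATCC 25923 or ATCC 29213). Values are single determinations or averages of n determinations. Vancomycin was run as control.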

[2] = biological target: T1, Pyruvate kinase (Staphylococcus aureus (strain MRSA252)) (UniProt Q6GG09); experiment: Inhibition of methicillin-resistant Staphylococcus aureus 252 pyruvate kinase at 1 uM by LDH assay; conditions: Staphylococcus aureus subsp. aureus MRSA252
T1 sequence (whole entry): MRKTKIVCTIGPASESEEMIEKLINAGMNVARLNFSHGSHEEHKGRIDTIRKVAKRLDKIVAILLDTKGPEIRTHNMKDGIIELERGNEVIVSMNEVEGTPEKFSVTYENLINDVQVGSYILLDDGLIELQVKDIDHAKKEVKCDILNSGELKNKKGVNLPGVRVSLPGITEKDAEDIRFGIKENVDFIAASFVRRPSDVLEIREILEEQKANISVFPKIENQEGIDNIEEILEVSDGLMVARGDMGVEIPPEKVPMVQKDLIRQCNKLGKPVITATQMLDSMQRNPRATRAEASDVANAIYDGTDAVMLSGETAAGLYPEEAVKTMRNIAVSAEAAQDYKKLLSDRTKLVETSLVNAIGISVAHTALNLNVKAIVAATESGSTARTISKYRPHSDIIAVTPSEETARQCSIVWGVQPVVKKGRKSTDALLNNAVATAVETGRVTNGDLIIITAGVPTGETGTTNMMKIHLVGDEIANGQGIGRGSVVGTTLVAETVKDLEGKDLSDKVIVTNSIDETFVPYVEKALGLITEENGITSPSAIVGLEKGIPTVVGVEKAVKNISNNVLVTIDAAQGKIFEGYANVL
Summary of the method: (§2)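 MRSA pyruvate kinase activity was measured by a previously described procedure. IC50 was calculated from triplicate 15-point titrations, or averaged over n such determinations. Where no IC50 was obtained, the value is % inhibition at the highest concentration tested.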

[3] = test system: Staphylococcus aureus; experiment: Antimicrobial activity against Staphylococcus aureus ATCC 29213 after 24 hrs broth microdilution method; format: functional; summary of the method: as §1
[4] = biological target: T2, Pyruvate kinase (Staphylococcus aureus (strain MRSA252), UniProt Q6GG09); experiment: Inhibition of methicillin-resistant Staphylococcus aureus 252 pyruvate kinase by LDH assay; set-up: species or system Staphylococcus aureus subsp. aureus MRSA252; summary of the method: as §2
T2 sequence (Q6GG09 whole entry): T1 sequence (whole entry)

[5] = test system: THP-1; experiment: Cytotoxicity against human THP1 cells assessed as cell death at 25 uM after 24 hrs by MTS assay; format: cell-based; conditions: thp-1, 24 h
Summary of the method: (§3)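 THP-1 cells were exposed to test agent at 25 µM and 6.25 µM. Read-out was percentage of dead cells.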

[6] = biological target: Pyruvate kinase PKM (Homo sapiens) (UniProt P14618); experiment: Inhibition of human pyruvate kinase M2 at 10 uM by LDH assay
Summary of the method: (§4)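 Selected compounds were tested against mammalian PK isoforms M1, M2, R and L at the highest concentration, 10 µM. Results are given as percent inhibition.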

[7] = biological target: Pyruvate kinase PKLR (Homo sapiens) (UniProt P30613); experiment: Inhibition of human pyruvate kinase R at 10 uM by LDH assay; summary of the method: as §4
[8] = biological target: Pyruvate kinase PKM (Homo sapiens) (UniProt P14618); experiment: Inhibition of human pyruvate kinase M1 at 10 uM by LDH assay; summary of the method: as §4
[9] = biological target: T1, Pyruvate kinase (Staphylococcus aureus (strain MRSA252)); experiment: Inhibition of methicillin-resistant Staphylococcus aureus 252 pyruvate kinase at 10 uM by LDH assay; conditions: Staphylococcus aureus subsp. aureus MRSA252; summary of the method: as §2
[10] = test system: THP-1; experiment: Cytotoxicity against human THP1 cells assessed as cell death at 6.25 uM after 24 hrs by MTS assay; format: cell-based; conditions: thp-1, 24 h; summary of the method: as §3
[11] = biological target: Pyruvate kinase PKLR (Homo sapiens) (UniProt P30613); experiment: Inhibition of human pyruvate kinase L at 10 uM by LDH assay; summary of the method: as §4
[12] = biological target: T1, Pyruvate kinase (Staphylococcus aureus (strain MRSA252)); experiment: Inhibition of methicillin-resistant Staphylococcus aureus 252 pyruvate kinase at 0.5 uM by LDH assay; conditions: Staphylococcus aureus subsp. aureus MRSA252; summary of the method: as §2
[13] = test system: Staphylococcus aureus; experiment: Antimicrobial activity against Staphylococcus aureus ATCC 25923 after 24 hrs broth microdilution method; format: functional; summary of the method: as §1

Sequence of Pyruvate kinase PKM (Homo sapiens) (P14618 2-531 limits assumed): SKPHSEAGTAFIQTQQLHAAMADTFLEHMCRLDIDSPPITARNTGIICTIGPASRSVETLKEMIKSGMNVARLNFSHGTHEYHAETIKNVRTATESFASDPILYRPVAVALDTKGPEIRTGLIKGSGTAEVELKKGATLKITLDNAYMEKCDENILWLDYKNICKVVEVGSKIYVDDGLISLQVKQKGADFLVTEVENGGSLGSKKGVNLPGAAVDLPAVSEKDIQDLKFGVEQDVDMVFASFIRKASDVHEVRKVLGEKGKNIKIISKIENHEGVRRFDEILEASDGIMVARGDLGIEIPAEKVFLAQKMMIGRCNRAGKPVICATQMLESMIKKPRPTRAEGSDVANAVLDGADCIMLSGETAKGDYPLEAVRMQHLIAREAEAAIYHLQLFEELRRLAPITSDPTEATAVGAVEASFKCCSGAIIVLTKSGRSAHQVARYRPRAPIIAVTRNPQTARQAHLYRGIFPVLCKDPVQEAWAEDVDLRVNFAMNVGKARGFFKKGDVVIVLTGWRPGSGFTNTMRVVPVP
Sequence of Pyruvate kinase PKLR (Homo sapiens) (P30613 whole entry, looked up): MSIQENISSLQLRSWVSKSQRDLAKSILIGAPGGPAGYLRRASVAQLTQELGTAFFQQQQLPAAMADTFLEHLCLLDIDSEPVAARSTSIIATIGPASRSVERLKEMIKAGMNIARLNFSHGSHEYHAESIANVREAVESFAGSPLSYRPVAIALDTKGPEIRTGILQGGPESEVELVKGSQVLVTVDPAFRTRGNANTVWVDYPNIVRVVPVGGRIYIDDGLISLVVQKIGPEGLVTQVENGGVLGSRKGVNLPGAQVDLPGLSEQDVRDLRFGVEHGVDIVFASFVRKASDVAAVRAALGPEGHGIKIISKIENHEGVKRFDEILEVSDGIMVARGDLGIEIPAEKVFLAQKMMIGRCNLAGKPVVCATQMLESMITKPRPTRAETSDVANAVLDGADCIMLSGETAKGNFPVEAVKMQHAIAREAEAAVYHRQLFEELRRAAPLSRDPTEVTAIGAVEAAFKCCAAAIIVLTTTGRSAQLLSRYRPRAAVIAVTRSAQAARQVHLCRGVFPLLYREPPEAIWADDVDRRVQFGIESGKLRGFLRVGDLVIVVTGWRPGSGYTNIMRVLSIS

C/C(=N\NC(=O)c1cc(Br)ccc1O)c1cc2cc(-c3ccccc3)ccc2[nH]1
MIC>98 [1]: >90 µg/mL
inhibition [2]: 0%

C/C(=N\NC(=O)c1cc2ccccc2cc1O)c1cc2c(F)c(F)c(F)cc2n1C
MIC>98 [3]: >64 µg/mL
IC50 [4]: 59 nM

O=C(NN=C(c1ccccc1)c1cc2ccccc2[nH]1)c1cc(Br)ccc1O
Activity [5]: 83%
IC50 [4]: 445 nM
inhibition [6]: 4.8%
MIC>98 [1]: 1.4 µg/mL (≈ 3.22 µM)
inhibition [7]: 13.4%
inhibition [8]: 11.2%
inhibition [9]: 97.6%
Activity [10]: 43%
inhibition [11]: 5.6%

CC(=NNC(=O)c1ccc(Br)cc1O)c1cc2ccccc2n1C (mixture of isomers)
MIC>98 [1]: 4.8 µg/mL
inhibition [12]: 61%

CC(=NNC(=O)c1cc(Br)ccc1O)c1cc2c(F)c(F)c(F)cc2n1C (mixture of isomers)
MIC>98 [3]: 2 µg/mL
IC50 [4]: 55 nM

CCC(=NNC(=O)c1cc2ccccc2cc1O)c1cc2cc(Br)ccc2n1C (mixture of isomers)
MIC>98 [3]: 1 µg/mL
IC50 [4]: 79 nM
inhibition [6]: -0.8%
inhibition [7]: -0.6%
inhibition [8]: 0%
inhibition [9]: 97.7%
inhibition [11]: -5.6%

CC/C(=N\NC(=O)c1cc2ccccc2cc1O)c1cc2cc(Br)ccc2[nH]1
MIC>98 [3]: 16 µg/mL (≈ 36.7 µM)
IC50 [4]: 18 nM
inhibition [6]: 3%
inhibition [7]: -3.4%
inhibition [8]: 5.6%
inhibition [9]: 99.6%
inhibition [11]: -0.2%

CCOc1ccc(Br)cc1C(=O)N/N=C(\C)c1cc2ccccc2[nH]1
MIC>98 [3]: >64 µg/mL
IC50 [4]: 63 nM

CCOCOc1ccccc1C(=O)N/N=C(\C)c1cc2cc(Br)ccc2[nH]1
MIC>98 [3]: >64 µg/mL
IC50 [4]: 251 nM

C/C(=N\NC(=O)c1cc(Br)ccc1O)c1cc2cccc(F)c2[nH]1
MIC>98 [1]: >156 µg/mL
inhibition [12]: 39%

CC(=NNC(=O)c1cc(Br)ccc1O)c1cc2cc(O)ccc2n1C (mixture of isomers)
inhibition [2]: 54%
MIC>98 [13]: >64 µg/mL

CC(=NNC(=O)c1cc(Br)ccc1O)c1cc2ccccc2n1C (mixture of isomers)
MIC>98 [3]: 7.7 µg/mL
IC50 [4]: 381 nM
inhibition [6]: 0.4%
inhibition [7]: 2.6%
inhibition [8]: -3.7%
inhibition [9]: 96.3%

C/C(=N\NC(=O)c1cc(Br)ccc1O)c1cc2ccc(Br)cc2[nH]1
IC50 [4]: 24 nM
MIC>98 [13]: >64 µg/mL

C/C(=N\NC(=O)c1cc(Br)ccc1O)c1cc2c(F)c(F)c(F)cc2[nH]1
MIC>98 [3]: >85 µg/mL
IC50 [4]: 15 nM

COc1ccc(Br)cc1C(=O)N/N=C/c1cc2ccccc2[nH]1
MIC>98 [3]: >64 µg/mL
IC50 [4]: 451 nM

Cn1c(C(=NNC(=O)c2cc(Br)ccc2O)c2ccccc2)cc2ccccc21 (mixture of isomers)
Activity [5]: 78%
IC50 [4]: 6040 nM
MIC>98 [1]: 1.4 µg/mL
Activity [10]: 19%

COc1ccc(Br)cc1C(=O)N/N=C(\C)c1cc2ccccc2[nH]1
IC50 [4]: 182 nM
inhibition [6]: 16.1%
MIC>98 [1]: >193 µg/mL
inhibition [7]: 31.9%
inhibition [8]: 29%
inhibition [9]: 83.4%
inhibition [11]: 27.2%

C/C(=N\NC(=O)c1cc(Cl)ccc1O)c1cc2ccccc2[nH]1
MIC>98 [1]: >64 µg/mL
inhibition [2]: 36%

COc1ccc(Br)cc1C(=O)N(C)/N=C(\C)c1cc2ccccc2[nH]1
inhibition [2]: 33%
MIC>98 [13]: >80 µg/mL

CC(C)(C)/C(=N/NC(=O)c1cc(Br)ccc1O)c1cc2ccccc2[nH]1
Activity [5]: 50%
MIC>98 [1]: 83 µg/mL (≈ 200 µM)
inhibition [9]: 0%
Activity [10]: 42%

C/C(=N\NC(=O)c1cc(Br)ccc1O)c1cc2cc(O)ccc2[nH]1
IC50 [4]: 214 nM
MIC>98 [13]: >64 µg/mL

COc1c(Br)cc(Br)cc1C(=O)N/N=C(\C)c1cc2ccccc2[nH]1
inhibition [2]: 57%
MIC>98 [13]: >93 µg/mL

C/C(=N\NC(=O)c1cc(I)ccc1O)c1cc2ccccc2[nH]1
IC50 [4]: 151 nM
inhibition [6]: -1.3%
MIC>98 [1]: >84 µg/mL
inhibition [7]: 0.9%
inhibition [8]: 0%
inhibition [9]: 97%
inhibition [11]: -1.6%

CCC(=NNC(=O)c1cc(Br)ccc1O)c1cc2cc(Br)ccc2n1C (mixture of isomers)
MIC>98 [3]: 2 µg/mL
IC50 [4]: 168 nM

CC/C(=N\NC(=O)c1cc2ccccc2cc1O)c1cc2c(F)c(F)c(F)cc2n1C
MIC>98 [3]: 32 µg/mL (≈ 75.2 µM)
IC50 [4]: 52 nM

CC/C(=N\NC(=O)c1cc2ccccc2cc1O)c1cc2c(F)c(F)c(F)cc2[nH]1
MIC>98 [3]: >64 µg/mL
IC50 [4]: 31 nM

C/C(=N\NC(=O)c1cc2ccccc2cc1O)c1cc2ccccc2[nH]1
MIC>98 [3]: >64 µg/mL
IC50 [4]: 42 nM

Cn1c(/C(=N\NC(=O)c2cc(Br)ccc2O)C(C)(C)C)cc2ccccc21
Activity [5]: 73%
MIC>98 [1]: 10.7 µg/mL (≈ 25 µM)
inhibition [9]: 0%
Activity [10]: 25%

CC(=NNC(=O)c1cc2ccccc2cc1O)c1cc2cc(Br)ccc2n1C (mixture of isomers)
MIC>98 [3]: >64 µg/mL
IC50 [4]: 115 nM

CC/C(=N\NC(=O)c1cc(Br)ccc1O)c1cc2cc(Br)ccc2[nH]1
MIC>98 [3]: 4 µg/mL (≈ 8.6 µM)
IC50 [4]: 49 nM

CC(=NNC(=O)c1cc(Br)ccc1O)c1nc2ccccc2o1 (mixture of isomers)
MIC>98 [3]: >150 µg/mL
inhibition [12]: 26%

C/C(=N\NC(=O)c1cc2ccccc2cc1O)c1cc2cc(Br)ccc2[nH]1
MIC>98 [3]: >64 µg/mL
IC50 [4]: 26 nM

CC(=NNC(=O)c1cc(I)ccc1O)c1cc2ccccc2n1C (mixture of isomers)
IC50 [4]: 483 nM
inhibition [6]: -2%
MIC>98 [1]: 5.4 µg/mL
inhibition [7]: 4.7%
inhibition [8]: -5.3%
inhibition [9]: 94.2%
inhibition [11]: 4.4%
